{"data": "Experimental data collected from several papers", "effect on": "enzyme activity", "mode": "inhibitor", "HDAC1": "Histone deacetylase 1 (HDAC1, Homo sapiens, UniProt Q13547)", "PARP10": "Protein mono-ADP-ribosyltransferase PARP10 (PARP10, Homo sapiens, UniProt Q53GL7)", "HDAC8": "Histone deacetylase 8 (HDAC8, Homo sapiens, UniProt Q9BY41)", "Seed linoleate 13S-lipoxygenase-1": "Seed linoleate 13S-lipoxygenase-1 (Glycine max, UniProt P08170)"}
{"SMILES": "O=C(CCCCc1ccc(CO)cc1)C(F)(F)C(F)(F)F", "target": "Cytosolic phospholipase A2 (PLA2G4A, Homo sapiens, UniProt P47712)", "IC50 [nM]": 121000}
{"SMILES": "O=C(CCCCCC(=O)N(Cc1nc(-c2ccccc2)cs1)c1ccc(OCc2ccc(F)cc2)cc1)NO", "target": "HDAC1", "IC50 [nM]": 3.8}
{"SMILES": "O=c1[nH]c2c(nnn2-c2ccccc2)c2ccc(F)cc12", "target": "PARP10", "IC50 [nM]": "> 10000"}
{"SMILES": "Cc1ccc(S(=O)(=O)NNc2ccc([N+](=O)[O-])cc2[N+](=O)[O-])cc1", "target": "Polyunsaturated fatty acid 5-lipoxygenase (ALOX5, Homo sapiens, UniProt P09917)", "IC50 [nM]": 1330}
{"SMILES": "c1c(N2CCCC2)nc(N2CCCC2)nc1N1CCNCC1", "target": "Caspase-5 (CASP5, Homo sapiens, UniProt P51878)", "notes": "with preincubation", "IC50 [nM]": 138}
{"SMILES": "O=C(NO)c1ccc(Cn2cnc3c(Nc4ccc(F)c(Cl)c4)ncnc32)cc1", "target": "HDAC8", "IC50 [nM]": 154}
{"SMILES": "NC/C(=C\\F)COc1cccc(Cn2c(=S)[nH]c(=O)c3[nH]cnc32)c1", "target": "Protein-lysine 6-oxidase (Homo sapiens, UniProt P28300)", "IC50 [nM]": "> 30000"}
{"SMILES": "O=C(O[C@@H]1COC(=O)c2cc(O)c(O)c(O)c2-c2c(cc(O)c(O)c2O)C(=O)O[C@H]1[C@@H]1OC(=O)c2cc(O)c(O)c(O)c2-c2c(O)c(O)c(O)c3c2C(=O)O[C@H]1[C@@H]3O)c1cc(O)c(O)c(O)c1", "target": "Seed linoleate 13S-lipoxygenase-1", "IC50 [nM]": 36200}
{"SMILES": "Cc1ccc(Cn2cc(-c3ccccc3C(N)=O)nn2)cc1", "target": "PARP10", "IC50 [nM]": "> 10000"}
{"SMILES": "O=C(NO)c1ccc(Cn2cnc3c(Nc4cccc([N+](=O)[O-])c4)ncnc32)cc1", "target": "HDAC8", "IC50 [nM]": 118}
{"SMILES": "Cc1ccc(Cn2nnc3c4cc(C)ccc4c(=O)[nH]c32)cc1", "target": "PARP10", "IC50 [nM]": "> 10000"}
{"SMILES": "CC(C)COc1ccc(N(Cc2nc(-c3ccccc3)cs2)C(=O)CCCCCC(=O)NO)cc1", "target": "HDAC1", "IC50 [nM]": 2.6}
{"SMILES": "Clc1ccc(Nc2ccncc2)cc1Cl", "target": "Uracil-DNA glycosylase (UNG, Homo sapiens, UniProt P13051)", "IC50 [nM]": "> 99000"}
{"SMILES": "CCCCCn1nnc2c3ccccc3c(=O)[nH]c21", "target": "PARP10", "IC50 [nM]": 182}
{"SMILES": "Nc1ccccc1NC(=O)c1ccc(Cn2cnc3c(Nc4ccc(Cl)cc4)ncnc32)cc1", "target": "HDAC1", "method": "fluorescence", "IC50 [nM]": 14.1}
{"SMILES": "COc1ccc(N(Cc2csc(-c3ccc(Cl)cc3)n2)C(=O)CCCCCC(=O)NO)cc1", "target": "HDAC1", "IC50 [nM]": 1}
{"SMILES": "COc1ccc(Nc2ncnc3c2ncn3Cc2ccc(C(=O)NO)cc2)cc1", "target": "HDAC1", "method": "fluorescence", "IC50 [nM]": 260}
{"SMILES": "C=C(C)[C@@H]1CC[C@]2(C)CC[C@]3(C)[C@H](CC[C@@H]4[C@@]5(C)CC[C@H](O)C(C)(C)[C@@H]5CC[C@]43C)[C@@H]12", "target": "Seed linoleate 13S-lipoxygenase-1", "IC50 [nM]": 110000}
{"SMILES": "CCCOc1ccc(N(Cc2nc(-c3ccccc3)cs2)C(=O)CCCCCC(=O)NO)cc1", "target": "HDAC1", "IC50 [nM]": 2.2}
{"SMILES": "O=c1[nH]c2c(nnn2Cc2ccccc2)c2ccc(F)cc12", "target": "PARP10", "IC50 [nM]": 933}
{"SMILES": "COc1ccc(N(Cc2csc(-c3ccccc3Br)n2)C(=O)CCCCCC(=O)NO)cc1", "target": "HDAC1", "IC50 [nM]": 1.3}
{"SMILES": "O=c1[nH]c2c(nnn2Cc2ccccc2C(F)(F)F)c2ccccc12", "target": "PARP10", "IC50 [nM]": "> 10000"}
{"SMILES": "COc1ccc(N(Cc2nc(-c3ccc(Br)cc3)cs2)C(=O)CCCCCC(=O)NO)cc1", "target": "HDAC1", "IC50 [nM]": 3.6}
{"SMILES": "O=c1[nH]c2c(nnn2Cc2c(F)c(F)c(F)c(F)c2F)c2ccc(F)cc12", "target": "PARP10", "IC50 [nM]": "> 10000"}
{"SMILES": "COc1ccc(N(Cc2csc(-c3ccc(C)cc3)n2)C(=O)CCCCCC(=O)NO)cc1", "target": "HDAC1", "IC50 [nM]": 0.8}
{"SMILES": "Cc1ccc(Cn2nnc3c4ccccc4c(=O)[nH]c32)cc1", "target": "PARP10", "IC50 [nM]": 204}
